According to ChEMBL document CHEMBL4715907, “Cytoprotective activities of kinetin purine isosteres” (Bioorg Med Chem, 2021):
The source made the active and inactive calls. No cut-off for these calls is given here.

Columns and labels:
[1] = Apparent permeability of compound in human Caco2 cells; format: ADME, cell-based; settings: Caco-2
[2] = Protein binding in human plasma at 10 uM after 4 hrs by RF-MS analysis; format: ADME, cell-free; settings: read-out: PPB (converted)
[3] = Apparent permeability of compound in MDCK-MDR1 cells; format: ADME, cell-based, Canis lupus familiaris; settings: dog
Procedure, shortened: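 MDCK-MDR1 cells formed monolayers on 1 µm pore Transwell filters, used only if intact by Lucifer Yellow rejection. Cells were washed with HBSS and pre-equilibrated at pH 7.4 for 1 h, then exposed to 10 µM compound in HBSS pH 7.4 for 1 h, apical-to-basal and basal-to-apical. Donor and acceptor were quantified by RapidFire MS/MS (MRM). Papp = (dQ/dt)/(C0 × A), duplicates.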

[4] = Stability in human plasma assessed as parent compound remaining at 2 uM measured up to 120 mins by RF-MS analysis; format: ADME, cell-free; settings: read-out: Stabilty
[5] = Stability in human liver microsomes assessed as parent compound remaining at 2 uM measured up to 60 mins by RF-MS analysis; format: ADME, Microsome; settings: read-out: Stabilty
[6] = target: T1, Frataxin, mitochondrial (Homo sapiens) (UniProt Q16595); assay: Activation of His6-tagged-thrombin cleavage site-fused FXN (79 to 207 residues) (unknown origin) assessed as increase in Fe-S cluster biosynthesis at 30 to 500 uM by UV-visible spectroscopy relative to control; settings: dose 30-500 µM
T1 sequence (whole entry): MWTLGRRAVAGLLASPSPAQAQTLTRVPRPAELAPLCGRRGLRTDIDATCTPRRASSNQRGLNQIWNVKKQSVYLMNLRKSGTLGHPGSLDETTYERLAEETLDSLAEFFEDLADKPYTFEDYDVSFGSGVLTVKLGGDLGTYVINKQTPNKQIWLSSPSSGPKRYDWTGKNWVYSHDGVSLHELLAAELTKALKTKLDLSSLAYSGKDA
Procedure, shortened: (§1)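 Mouse ISC machinery reconstituted in vitro from purified proteins under anaerobic conditions. Buffer was 50 mM Tris, 150 mM NaCl, pH 8, with 50 µM apo-ISCU loaded with one equivalent Fe2+, 5 µM NFS1-ISD11-ACP, 5 µM FDX2, 2 µM FDXR and 100 µM NADPH. Compounds in DMSO were tested at 30, 50, 100, 200 and 500; DMSO was equalized. 5 µM FXN served as positive control. Run in triplicate.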

GM04078 [7] = assay: Cytoprotective activity against BSO-induced toxicity in human GM04078 cells assessed as increase in cell viability preincubated for 24 hrs followed by BSO-stimulation and […] by resazurin fluorescence based assay; format: functional
[8] = Drug degradation in human liver microsomes at 2 uM measured up to 60 mins by RF-MS analysis; format: ADME, Tissue, Microsome; settings: read-out: Drug degradation
GM04663 = assay: Cytoprotective activity in human GM04663 cells assessed as aberrant splicing of ELP1 mRNA expression at 50 uM incubated for 24 hrs by RT-PCR anlaysis; format: functional, cell-based
Procedure, shortened: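 GM04663 patient fibroblasts, about 500,000 per 10 cm dish in DMEM with 10% FBS, were grown overnight and then treated 24 h at 50 µM, with DMSO vehicle. Total RNA was extracted with Trizol and reverse-transcribed. ELP1 nt 2194–2593 (NM_003640.5) was amplified over 34 cycles with 63.8 °C annealing. Wild-type and aberrant transcripts were quantified by peak area against DNA standards of known size and concentration.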

GM04078 [9] = assay: Cytoprotective activity against BSO-induced toxicity in human GM04078 cells assessed as restoring FXN protein expression at 10 to 50 uM after 48 hrs by Western blot analysis; format: functional, cell-based; settings: dose 10-50 µM
Procedure, shortened: (§2)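 GM04078 cells (about 1.4 million per 10 cm dish, DMEM with 10% FBS) were treated 24 h after seeding at 10 and 50 µM and harvested after 48 h. Lysates in Laemmli buffer were normalized by Bradford, 25–40 µg run on 12.5% SDS-PAGE and transferred to PVDF. Blots were probed with anti-frataxin mouse antibody (18A5DB1), actin as loading control, HRP secondary and ECL.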

SH-SY5Y [10] = assay: Cytoprotective activity against glutamate-induced human ATRA-differentiated SH-SY5Y cells from ECACC assessed as reduction in oxidative stress at 10 uM after 24 hrs by dihydroethidium staining based assay; format: functional, cell-based
GM04078 [11] = assay: Cytoprotective activity against BSO-induced toxicity in human GM04078 cells assessed as increase in cell viability at 10 to 50 uM preincubated for 24 hrs followed by BSO-stimulation and […] by resazurin fluorescence based assay; format: functional; settings: dose 10-50 µM
SH-SY5Y [12] = assay: Cytoprotective activity against glutamate-induced human ATRA-differentiated SH-SY5Y cells assessed as reduction in oxidative stress […] by dihydroethidium staining based assay; format: functional, cell-based; settings: dose 0.1-10 µM
GM04078 [13] = assay: Cytoprotective activity against BSO-induced toxicity in human GM04078 cells assessed as restoring GSH level […] by confocal microscopic method; format: functional, cell-based; settings: time 32.0 hrs
[14] = target: T1, Frataxin, mitochondrial (Homo sapiens); assay: Inhibition of His6-tagged-thrombin cleavage site-fused FXN (79 to 207 residues) (unknown origin) assessed as increase in Fe-S cluster biosynthesis at 30 to 500 uM by UV-visible spectroscopy relative to control; settings: dose 30-500 µM; procedure, shortened: as §1
GM04078 [15] = assay: Cytoprotective activity against BSO-induced toxicity in human GM04078 cells assessed as restoring FXN protein expression at 10 to 50 uM after 48 hrs by immunodetection assay; format: functional, cell-based; settings: dose 10-50 µM; procedure, shortened: as §2
SH-SY5Y [16] = assay: Cytoprotective activity against glutamate-induced ATRA-differentiated human SH-SY5Y cells assessed as reduction in cell death at 10 uM after 24 hrs by propidium iodide staining based assay relative to control; format: functional; design: scale not given: the % may be the effect or the level left
Procedure, shortened: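 SH-SY5Y cells (20,000/well) differentiated 48 h with 10 µM ATRA in DMEM/F12 with 1% FBS. Medium replaced by fresh DMEM/F12 with 1% FBS containing test compound at 0.1, 1 or 10 µM; DMSO vehicle as negative control. Cells exposed immediately to 160 mM glutamate for 24 h. Dead cells stained with propidium iodide (1 µg/mL final, 15 min, rt); fluorescence read at ex 535/em 617 nm.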

| Compound | Papp [1] [×10⁻⁶ cm/s] | fraction unbound at 4 h, 10 µM [2] | Papp [3] [×10⁻⁶ cm/s] | remaining at 2 h, 2 µM [4] [%] | remaining at 1 h, 2 µM [5] [%] | Activity (GM04663) | further results |
| --- | --- | --- | --- | --- | --- | --- | --- |
| Clc1cc(NCc2ccco2)c2nc[nH]c2n1 | 7.6 | 0.871 | 16.3 | 83 | 78 |  |  |
| Clc1nc(NCc2ccco2)c2cc[nH]c2n1 | 7.6 | 0.871 | 16.3 | 83 | 78 | Active |  |
| Cc1ccc(C(C)Nc2ncnc3c2cnn3C)o1 (configuration not stated) |  |  |  |  |  | inactive |  |
| Clc1cc2[nH]cnc2c(NCc2ccco2)n1 | 7.6 | 0.871 | 16.3 | 83 | 78 |  | Activity (GM04078 [9]): inactive; Activity (SH-SY5Y [10]): Active; Activity (GM04078 [11]): Active; Activity (SH-SY5Y [12]): Dose-dependent effect; Activity (GM04078 [13]): inactive; Activity (GM04078 [7]): Dose-dependent effect; inhibition [14]: Active; Activity (GM04078 [15]): inactive; Activity (SH-SY5Y [16]): 10% |
| Cc1ccc(CN(C)c2ncnc3c2cnn3C)o1 |  |  |  |  |  | inactive |  |
| Cc1ccc(CNc2ncnc3[nH]ncc23)o1 |  |  |  |  |  | inactive |  |
| Clc1nc(NCc2ccco2)c2[nH]cnc2n1 | 7.6 | 0.871 | 16.3 | 83 | 78 |  |  |
| Clc1nc(NCc2ccco2)c2[nH]ccc2n1 | 7.6 | 0.871 | 16.3 | 83 | 78 | Active | Activity (SH-SY5Y [12]): Dose-dependent effect; Activity (SH-SY5Y [16]): 10% |
| c1coc(CNc2ncnc3[nH]cnc23)c1 [KINETIN] | 7.6 | 0.871 | 16.3 | 83 | 78 |  |  |
| CN(Cc1ccco1)c1ncnc2c1cnn2C |  |  |  |  |  | inactive |  |
| Cc1oc2ncnc(NCc3ccco3)c2c1C | 7.6 | 0.871 | 16.3 | 83 | 78 | Active | Activity (SH-SY5Y [12]): Dose-dependent effect; metabolised at 1 h, 2 µM [8]: > 50%; Activity (SH-SY5Y [16]): 10% |
| c1coc(CNc2ccnc3ccnn23)c1 | 7.6 | 0.871 | 16.3 | 83 | 78 |  |  |

Now from value to compound, other results behind:

| Papp [1] [×10⁻⁶ cm/s] | fraction unbound at 4 h, 10 µM [2] | Papp [3] [×10⁻⁶ cm/s] | remaining at 2 h, 2 µM [4] [%] | remaining at 1 h, 2 µM [5] [%] | Compound | Activity (GM04663) | further results |
| --- | --- | --- | --- | --- | --- | --- | --- |
| 7.6 | 0.871 | 16.3 | 83 | 78 | c1coc(CNc2nccc3[nH]cnc23)c1 |  | Activity [6]: 0.5%; Activity (GM04078 [7]): Dose-dependent effect |
| 7.6 | 0.871 | 16.3 | 83 | 78 | c1coc(CNc2ncnc3ccsc23)c1 | Active | metabolised at 1 h, 2 µM [8]: > 50% |
| 7.6 | 0.871 | 16.3 | 83 | 78 | c1coc(CNc2ncnc3cc[nH]c23)c1 | Active |  |
| 7.6 | 0.871 | 16.3 | 83 | 78 | c1coc(CNc2ncnc3occc23)c1 | Active |  |
| 7.6 | 0.871 | 16.3 | 83 | 78 | c1coc(CNc2ncnc3[nH]ccc23)c1 | Active |  |
| 7.6 | 0.871 | 16.3 | 83 | 78 | c1coc(CNc2ncnc3cn[nH]c23)c1 | inactive |  |
| 7.6 | 0.871 | 16.3 | 83 | 78 | c1coc(CNc2ncnc3sccc23)c1 | Active |  |
| 7.6 | 0.871 | 16.3 | 83 | 78 | c1coc(CNc2ncnc3[nH]nnc23)c1 | inactive |  |
| 7.6 | 0.871 | 16.3 | 83 | 78 | c1coc(CNc2ccnc3[nH]cnc23)c1 |  |  |
| 7.6 | 0.871 | 16.3 | 83 | 78 | Cl.c1coc(CNc2ncnc3ccccc23)c1 | Active |  |
